PubChem BioAssay AID1325 (NMMLSC, 2008)
Screen size: about 190,000 compounds; about 200 (0.11%) were called active.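 The calls were made as follows: active = inhibition above 80%; inactive = the rest.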 The entries come from a sample that favours actives as a whole.

target: Broad substrate specificity ATP-binding cassette transporter ABCG2 (Homo sapiens) (UniProt Q9UNQ0); assay: blockers of JC-1 export by ABCG2 – multiplex with ABCB1, IgMXP3 cells, flow cytometry, primary screen (AID 1325); details: JC-1 efflux, at 6.6 µM, stronger effect = higher value;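 also: 0% = DMSO and 100% = nicardipine control wells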
How it was run: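 Read-out basis: Efflux inhibition in percent versus controls | Test system: ABCG2 IgMXP3 and barcoded ABCB1 CCRF-Adr cell mix | Quantity: 3 million cells/mL in well | Schedule: 10 min at 25 °C | Control set: Nicardipine as high control, DMSO as low control | Reagent: JC-1 as fluorescent efflux pump substrate | Signal: Flow cytometry of retained JC-1 fluorescence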

Sequence of Broad substrate specificity ATP-binding cassette transporter ABCG2 (Homo sapiens) (Q9UNQ0 whole entry, looked up): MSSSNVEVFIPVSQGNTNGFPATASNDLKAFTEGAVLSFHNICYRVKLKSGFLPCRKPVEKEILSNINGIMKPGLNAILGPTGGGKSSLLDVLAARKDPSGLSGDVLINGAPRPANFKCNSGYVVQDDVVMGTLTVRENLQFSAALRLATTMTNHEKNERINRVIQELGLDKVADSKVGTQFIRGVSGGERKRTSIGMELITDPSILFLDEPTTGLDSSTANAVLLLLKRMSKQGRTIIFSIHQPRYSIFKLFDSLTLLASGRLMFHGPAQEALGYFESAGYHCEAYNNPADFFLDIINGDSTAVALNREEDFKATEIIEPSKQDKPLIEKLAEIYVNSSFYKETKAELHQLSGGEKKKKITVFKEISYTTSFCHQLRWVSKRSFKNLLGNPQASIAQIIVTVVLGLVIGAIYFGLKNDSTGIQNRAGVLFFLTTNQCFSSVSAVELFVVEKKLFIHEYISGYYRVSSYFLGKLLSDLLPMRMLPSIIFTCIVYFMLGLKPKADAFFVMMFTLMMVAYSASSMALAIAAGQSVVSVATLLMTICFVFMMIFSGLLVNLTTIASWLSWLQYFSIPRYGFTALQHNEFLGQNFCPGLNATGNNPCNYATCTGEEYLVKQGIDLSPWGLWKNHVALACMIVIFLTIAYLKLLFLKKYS

| Compound | inhibition |
| --- | --- |
| Cc1ccc(OCC(=O)NNC(=S)NCc2ccccc2)cc1 | -1.33% (inactive) |
| CCc1ccc(Oc2nc([N+](=O)[O-])nn2C)cc1 | 1.08% (inactive) |
| c1ccc(-n2nnnc2-c2cccnc2)cc1 | 1.93% (inactive) |
| O=C(NCc1ccccn1)c1cc(Br)ccc1Cl | 2.2% (inactive) |
| O=S(=O)(Nc1ncccn1)c1ccc(NS(=O)(=O)c2cccc(Cl)c2Cl)cc1 | 0.94% (inactive) |
| C#CCOCCOCCOCCNc1nc(N2CCN(C(=O)[C@H](Cc3ccc(O)cc3)n3cc(C(N)CC(C)C)nn3)CC2)nc(N2CCN(C(=O)[C@H](CCC(=O)O)n3cc(C(N)[C@H](C)CC)nn3)CC2)n1 (stereo not given in full) | -1.91% (inactive) |
| CCO/N=C(/C)c1c(O)cc(-c2ccccc2)n(-c2ccccc2)c1=O | 32.1% (inactive) |
| C/C(=N\Nc1ncc(Cl)cc1Cl)c1ccc(S(=O)(=O)NCc2ccco2)cc1 | 81.6% (active) |
| CCN(CC)c1ccc([N+](=O)[O-])cc1C(=O)O | 3.47% (inactive) |
| CCOc1cc(/C=N/NC(=O)c2ccc(CSc3nncn3C)cc2)ccc1OCC(=O)N1CCOCC1 | -0.51% (inactive) |
| CC(C)N(C)C(=O)CCc1nnc(CCc2c[nH]c3ccccc23)o1 | 5.03% (inactive) |
| S=C(c1ccc(-c2ccccc2)o1)N1CCCCC1 | 1.68% (inactive) |
| Cc1ccc(O)c(NC(=S)NC(=O)COc2ccc(Br)cc2)c1 | 3.88% (inactive) |
| C/C(=C/C(=O)N1CCN(C)CC1)C(=O)O | 4.35% (inactive) |
| O=C(/C=C/c1ccc([N+](=O)[O-])cc1)NCCSCc1ccco1 | 54.6% (inactive) |
| O=c1c(-c2ccccc2)coc2cc(O)ccc12 | 2.5% (inactive) |
| CC(C)CCN1C(=O)c2ccc(C(=O)Nc3cccc(S(N)(=O)=O)c3)cc2C1=O | -4.62% (inactive) |
| O=C(NCCN1CCOCC1)Nc1cccc(Cl)c1 | 4.87% (inactive) |
| COc1ccccc1NC(=O)c1c(Br)cnn1C | 9.25% (inactive) |
| Cc1c(Cc2ccccc2)c(=O)oc2cc(OCC(N)=O)ccc12 | 0.67% (inactive) |
